A selection: hits, their analogues and other compounds. The true share with any hit is near 3.9%.
HIF act: HIF pathway transcriptional activation | AID 1910 | 0.32% of 300,000 active | activation, % at 7.5 µM (by protocol) | U2OS HRE-luciferase reporter, luminescence; normalized: DMSO 0%, desferrioxamine 100%;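 active = mean activation of at least 10% of the iron chelator positive control signal, with at least half of replicates also reaching 10%; inconclusive = mean and replicate majority disagree about reaching 10%; inactive = mean and most replicates under 10%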
GAA850 FXN act: activators of GAA850 frataxin (FXN) promoter; HEK293 lucGAA850 FXN promoter luciferase reporter, 24 h; percent of 10 µM SAHA response; activation, % at 6 µM; 0.56% of 360,000 active;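 active = activation above the average of all compounds screened plus 3 SD, cutoff fixed separately per campaign, cut at about 7.5% in these data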;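 note: 0% = DMSO wells and 100% = 10 µM SAHA wells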
SR-BI HDL uptake: inhibitors of mouse SR-BI mediated HDL lipid uptake. Q61009. ldlA[mSR-BI] CHO cells, DiI-HDL uptake fluorescence, 3 h. inhibition, % at 12.5 µM. 0.96% of 320,000 active;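 active = mean replicate inhibition of at least 70% and a set share of replicates each scoring 70 or more; inconclusive = meets just one of the two criteria; inactive = fails both criteria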;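 note: 0% = median of neutral control wells and 100% = median of positive control wells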
AHR activator: human AHR activation | P35869 | AHR-responsive luciferase reporter cells, luminescence | activation, % at 5 µM | 2.5% of 320,000 active; in the data active = activation above about 47%;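 note: 0% = vehicle wells and 100% = reference agonist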
SR-BI uptake up: activators of SR-BI mediated HDL lipid uptake; CHO ldlA[mSR-BI] cells, DiI-HDL uptake fluorescence, 3 h; 100 = double the neutral-control signal; activation, % at 12.5 µM; 0.096% of 320,000 active; AID 504775;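 active = mean replicate activation of at least 60% and every replicate at or above 60%; inconclusive = mean or all-replicate condition met, but not both; inactive = mean below 60% and not all replicates reaching 60%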;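 note: 0% = median plate neutral-control signal and 100% = twice that signal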
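Test system: SR-BI-overexpressing, LDLR-lacking CHO cells. Measured by: DiI fluorescence, bottom read. Medium: Ham's F12 with 0.5% BSA, HEPES 25 mM, pH 7.4. Timing: 3 h uptake period with compound, 37 °C.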
ABCB6 inh 2: human ABCB6 transporter inhibition; K562-ABCB6 porphyrin accumulation, flow cytometry, 1 h; stronger effect = lower value; fluorescence ratio to DMSO, % at 10 µM; 0.19% of 360,000 active;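 active = fluorescence ratio to DMSO below 75%, the collection mean minus 3 SD; inconclusive = too few cells collected in the well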;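 note: signal is porphyrin accumulated inside mitochondria; 100% equals median channel fluorescence of DMSO control wells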
The depositor's hits bear a star; ? = inconclusive; · = no result given.

SMILES	HIF act	GAA850 FXN act	SR-BI HDL uptake	AHR activator	SR-BI uptake up	ABCB6 inh 2
CCc1cccc2c(SCC(=O)NCC3CCCO3)nc(-c3ccc(F)cc3)nc12 (centres undefined)	0	0	8	0	-8	95
COc1ccc(-c2c[nH]c(=O)[nH]c2=O)cc1OC	0	0	-6	8	6	100
COc1cc(NC(=S)Nc2ccccn2)cc(OC)c1OC	0	2	38	77*	-38	96
Nc1nc(-c2ccccn2)nc(N)c1Cc1ccc(Cl)cc1Cl	15*	0	22	25	-22	102
CC(=O)Oc1ccc(Cl)cc1/C=C/c1cc(OC(C)=O)c2ccccc2n1	1	·	·	21	·	·
Cc1ccc(N2NC(C)(c3cccs3)NC2=S)cc1 (centres undefined)	5	2	-11	52*	11	96
CC(/C=N/NC(=O)C(O)c1ccccc1)=C\c1ccccc1 (centres undefined)	2	7.8*	22	5	-22	92
COc1ccc(NC(=S)Nc2ccc3snnc3c2)cc1	6	4	25	67*	-25	97
CCC(C)NC(=O)c1cc2c(=O)n(CC)c3ccccc3c2s1 (centres undefined)	-2	-2	74*	-1	-74	97
C=CCOc1ccc(C2NC(=S)NC(c3ccccc3)=C2C(C)=O)cc1OC (centres undefined)	0	0	56	0	-56	95
Oc1ccccc1CNc1cccc2cccnc12	-1	0	14	19	-14	112
CC(=O)Nc1ccc(Oc2nc(-c3cccnc3)nc3sc4c(c23)CCCC4)cc1	0	0	-28	0	28	102
CC(CC(=O)Nc1ccc(Br)cc1F)S(=O)(=O)c1ccc2c(c1)NC(=O)CO2 (centres undefined)	-1	1	-4	-3	4	100
CCOc1ccc(C(=O)CCC(=O)NNC(=O)c2ccncc2)cc1	0	0	-18	2	18	95
N#CC1=C(N)N2C(=C(C#N)C1c1ccccc1)Sc1ccccc12 (centres undefined)	0	·	·	88*	·	·
CCC(=O)N/N=C(\C)CC(=O)Nc1ccccc1-c1ccccc1	0	1	-28	15	28	103
Clc1nccnc1N/N=C/c1ccc(Br)cc1	3	5	9	63*	-9	93
N/C(=N\OC(=O)c1ccc(F)cc1)c1ccccc1	3	4	-28	60*	28	100
CC(C)OC(=O)Nc1ccc2c(c1)N(C(=O)CCN1CCN(CCO)CC1)c1ccccc1CC2	0	3	-7	1	7	146
Cc1nc2ccccc2c(=O)n1/N=C/c1ccc(O)cc1O	0	0	-6	-1	6	94
Cc1ccn2c(/C=N/OCc3cccc(F)c3)c(-c3ccc(Cl)cc3)nc2c1	-1	3	78*	-4	-78	93
COc1ccc(-c2nc(-c3cccs3)c(-c3cccs3)[nH]2)cc1OC	1	1	64	50*	-64	114
Cc1ccccc1N1CCN(C2CCCN(C(=O)c3noc4c3CCCC4)C2)CC1 (centres undefined)	0	2	83*	-2	-83	103
CCCNC(=S)NCc1ccc(Cl)cc1	-46	-4	-7	-3	7	101
O=C(Cc1ccc(F)cc1)OCC(=O)c1cc2ccccc2o1	0	-1	-12	2	12	87
SMILES	HIF act	GAA850 FXN act	SR-BI HDL uptake	AHR activator	SR-BI uptake up	ABCB6 inh 2
CCOC(=O)c1c(NC(=O)COC(=O)Cn2cnc3ccccc32)sc2c1CCC(C)C2 (centres undefined)	·	5	28	0	-28	99
COc1ccc(OC)c(CN2CCN(C(=O)c3cccc(S(=O)(=O)Nc4ccccc4OC)c3)CC2)c1	0	1	77*	1	-77	94
CC1CCCCN1C(=O)COC(=O)c1cc(-c2cccs2)nn1-c1ccccc1 (centres undefined)	·	2	33	0	-33	97
COC(=O)c1c(C(=O)OC)c2ccncn2c1Cl	0	2	-21	74*	21	96
O=C(CN1CCCC1)Nc1c2c(nc3ccccc13)N(Cc1ccccc1)CC2	0	-1	-19	71*	19	118
C/C(=N\Nc1nc(C)c(C)s1)c1ccc([N+](=O)[O-])cc1	1	1	81*	2	-81	192
CC/C(=N/Nc1cccc(C)c1)c1cnnc(SC)n1	·	3	?	13	-71	93
CN(CCC#N)S(=O)(=O)c1cc2c3c(c1)CCN3C(=O)CC2	0	1	-11	-1	11	100
CCc1sc(C(=O)Nc2ccc(N3CCOCC3)cc2)cc1C	·	0	75*	-4	-75	91
Cc1nc(N2CCC(C)CC2)c2c(C)c(C(=O)Nc3ccc(C(F)(F)F)cc3)sc2n1	-1	0	75*	-1	-75	101
CCc1c(C)nc2ncnn2c1Nc1ccc(C(C)=O)cc1	3	4	-17	1	17	98
COc1cc(OC)c(OC)cc1/C=C1\CCC(C2CCCC2)C1=O (centres undefined)	0	3	·	55*	·	90
O=C1CC(Cc2ccc(Cl)cc2)C(=O)N1c1ccccn1 (centres undefined)	0	1	0	-2	0	73*
CCOC(=O)c1c(C)n(OCc2ccccc2)c2ccc3c(no[n+]3[O-])c12	0	3	86*	2	-86	102
O=C(Nc1ccc(Oc2cccnc2)cc1)C1CCCCN1Cc1ccc(CO)o1 (centres undefined)	0	2	3	11	-3	95
Cc1ccc(Oc2nnc(-c3ccc(C)cc3)c3ccccc23)cc1	1	1	29	0	-29	97
CNc1cccc(-c2cc(OC)ccc2OC)n1	·	1	·	·	·	93
CCC(=O)Nc1ccc(/C(C)=N\NC(=O)c2ccc(C)s2)cc1	1	4	16	54*	-16	90
O=C(Nc1ccccc1C(=O)O)c1cccc(NC(=O)c2ccccc2Cl)c1	1	0	34	2	-34	99
NS(=O)(=O)c1ccc(N/N=C/c2cn(-c3ccccc3)nc2-c2cccs2)cc1	2	4	12	37	-12	98
Cc1ccc(S(=O)(=O)NCC(=O)NCc2cc(=O)n(C)c(=O)n2C)cc1C	0	2	-16	0	16	104

Screening results (PubChem BioAssay)
